Screens (PubChem)
Rows were chosen to be rich in hits. Some 1.5% of all compounds tested hit in one or more screens of this group.
APJ agonist: APJ receptor agonism. activation, % at 20 µM. P35414. CHO-K1 APJ PathHunter beta-arrestin, luminescence; 0% DMSO wells, 100% apelin. 330,000 tested, 0.11% active;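 active means activation more than six SD over the plate average, tested at 20 µM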;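 further: 0% = DMSO alone and 100% = apelin-13 at 10 nM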
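Assay system: CHO-K1 APJ beta-arrestin complementation cell line / Compound: single test compound dose, 20 µM final, 1% DMSO / Times: overnight seeding, 90 min compound at 25 °C, 1 h detection / Technique: beta-gal luminescence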
APJ antagonist: APJ receptor antagonism; P35414; CHO-K1 APJ beta-arrestin complementation, luminescence; inhibition, % at 20 µM; 330,000 tested, 0.32% active; AID 2521;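 active means inhibition above about 40% at 20 µM, limit read from the data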;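 further: cells challenged with 10 nM apelin-13 agonist together with compound; plate controls were apelin-13 plus DMSO wells for no effect and DMSO wells lacking apelin-13 for full effect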
EBI2 block: EBI2 (human) antagonism; P32249; EBI2 beta-arrestin recruitment, luminescence, 7a,25-OHC stimulated; inhibition, % at 5 µM; 360,000 tested, 0.81% active; in the data active means inhibition above about 38%;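 further: enzyme fragment complementation signal reports receptor beta-arrestin coupling in cells; 0% = agonist plus DMSO wells and 100% = wells without agonist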
Target sequence (P32249 whole entry, looked up, the tested form may be a part): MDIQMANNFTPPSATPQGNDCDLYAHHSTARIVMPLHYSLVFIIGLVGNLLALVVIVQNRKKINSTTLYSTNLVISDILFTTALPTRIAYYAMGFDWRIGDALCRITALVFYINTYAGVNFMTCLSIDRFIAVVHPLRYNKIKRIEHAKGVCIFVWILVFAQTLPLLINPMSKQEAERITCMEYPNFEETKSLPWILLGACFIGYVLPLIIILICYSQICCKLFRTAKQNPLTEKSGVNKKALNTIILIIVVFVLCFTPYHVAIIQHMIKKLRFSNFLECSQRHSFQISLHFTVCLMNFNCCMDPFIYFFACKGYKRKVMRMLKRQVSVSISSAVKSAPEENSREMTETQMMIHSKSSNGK
CXCR6 block: blocks human CXCR6 beta-arrestin recruitment | O00574 | inhibition, % at 20 µM | CHO-K1 PathHunter CXCR6 beta-arrestin, luminescence | 360,000 tested, 0.36% active; in the data active means inhibition above about 34%, passing the limit was not always enough;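 further: antagonist mode with CXCL16 agonist at 10 nM final; 0% = 10 nM CXCL16 with DMSO and 100% = unstimulated wells without agonist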
CCR6 antagonist: blocks CCL20-driven beta-arrestin recruitment at human CCR6; AID 493098; inhibition, % at 20 µM; P51684; CHO-K1 CCR6 PathHunter beta-arrestin, luminescence, CCL20-stimulated; 340,000 tested, 0.49% active;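 active means compounds whose inhibition of the agonist-driven luminescence signal at 20 µM reaches about 50%, limit read from the data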;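 further: cells stimulated with CCL20 at 14 nM final; plate controls were DMSO with CCL20 for no effect and DMSO without agonist for full effect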
APJ antag confirm: APJ receptor antagonism confirmation; 950 tested, 66% active; inhibition, % at 20 µM; shares compounds with APJ antagonist; APJ beta-arrestin recruitment, luminescence, antagonist mode; in the data active means inhibition above about 50%
Numbers without * were called inactive; . = no result given.

SMILES | APJ agonist | APJ antagonist | EBI2 block | CXCR6 block | CCR6 antagonist | APJ antag confirm
COc1ccc(NS(=O)(=O)c2ccc3ccccc3c2)c2ncccc12 | -12 | 66* | 24 | 20 | 32 | 52*
CCOc1ccc(Br)cc1S(=O)(=O)Nc1ccc(NC(=O)c2ccccc2C)cc1 | -1 | -2 | -11 | 6 | -12 | .
CCCCn1nnnc1C(CC)N1CCN(C/C=C/c2ccccc2)CC1 (stereo unspecified) | . | . | 16 | 1 | . | .
COCCN(C(=O)c1csnn1)C(C(=O)NC1CCCC1)c1ccccc1F (stereo unspecified) | 1 | 53* | -1 | 6 | 6 | 25
CC(C)(C)c1cc(Cl)c(O)c(NC(=S)NC(=O)c2cccnc2)c1 | -9 | 67* | 19 | 40* | 52* | 78*
C[C@H](C(=O)NCc1ccccc1)C(=O)c1ccccc1 | -2 | -12 | 4 | -7 | 2 | .
CCOc1ccc(N2C(=O)CC(Cc3ccc(Br)cc3)C2=O)cc1 (stereo unspecified) | -3 | 65* | 8 | 2 | -2 | 36
COC(=O)C1NN=C(C(=O)c2ccccc2)C1c1ccccc1 (stereo unspecified) | -2 | 19 | -3 | -3 | 13 | .
COc1ccc(N2CCOCC2)c(NC(=O)c2ccc3c(c2)OCO3)c1 | -1 | 51* | -4 | 1 | 20 | 30
O=C(c1ccccc1)c1cccn1CC(=O)N1CCc2ccccc2C1 | -6 | 50* | 12 | 48* | 51* | 94*
CNS(=O)(=O)c1cccc(C(=O)OCC(=O)c2cc3ccccc3o2)c1 | -11 | 81* | 13 | 43* | 73* | 69*
Cc1ccc(S(=O)(=O)N2CCC(C(=O)NC3CCCC3)CC2)cc1Cl | -1 | 22 | -16 | -5 | -8 | .
Cc1ccc(NC(=O)Cn2nnc(C(=O)Nc3ccc(C)c(C)c3)c2N)cc1 | 0 | 55* | 2 | 8 | 2 | 37
O=C(CCC(=O)OCC(=O)c1cccc([N+](=O)[O-])c1)Nc1cccc(Cl)c1Cl | -14 | 41* | 7 | 26 | 62* | 81*
Cc1ccc(S(=O)(=O)Nc2cccc3cccnc23)c([N+](=O)[O-])c1 | -24 | 58* | 23 | 30 | 49 | 56*
O=C(CC1SC(N2CCCCC2)=NC1=O)Nc1cccc(C(=O)NCc2ccc(F)cc2)c1 (stereo unspecified) | 2 | 10 | -6 | -3 | 7 | .
Cc1onc(-c2ccccc2)c1C(=O)NCc1ccc(Cl)cc1 | -3 | -19 | -3 | 0 | 18 | .
Cc1cccc(NC(=O)Cn2ccn(-c3ccc4c(c3)OCCO4)c(=O)c2=O)c1 | 1 | -1 | -10 | 4 | 12 | .
CCOc1cc([N+](=O)[O-])cc(/C=N/NC(=O)c2c(-c3ccccc3)noc2C)c1O | -11 | 41* | 12 | 14 | 27 | 25
O=C(COc1ccc(Cl)cc1Br)N1CCN(c2ncccn2)CC1 | 13 | 15 | 31 | -3 | 22 | .
CCCn1nc([N+](=O)[O-])c(C(C#N)c2nc3ccccc3s2)c(Cl)c1=O (stereo unspecified) | -11 | 62* | 1 | 31 | 50* | 66*
CCOc1ccc(-c2ccc(C3=CC(=O)C[C@H](c4ccc(F)cc4)C3)cc2)cc1 | . | . | -2 | -5 | . | .
COc1ccc(-n2c(Cc3cccn3C)nnc2SCC(=O)Nc2ccccc2)cc1 | -2 | 1 | 29 | -3 | 2 | .
COc1cc(/C=C/c2ccc3cccc(O)c3n2)cc(Br)c1OC | -6 | 21 | 10 | 23 | 34 | .
Oc1ccc(N=Nc2ccccc2C(F)(F)F)c2cccnc12 | -11 | 49* | 15 | 22 | 58* | 103*
SMILES | APJ agonist | APJ antagonist | EBI2 block | CXCR6 block | CCR6 antagonist | APJ antag confirm
O=C(Oc1c(Cl)cc(Cl)c2cccnc12)c1cccs1 | -3 | 4 | 15 | 34 | 28 | .
COc1ccc(NC(=O)Nc2cccc3c2O[C@@H](CN(C)CC2CCCCC2)[C@@H](C)CN([C@H](C)CO)C3=O)cc1 | -4 | 62* | -15 | 1 | -1 | 62*
COc1ccc(C(=O)Nn2cnnc2)cc1OC | 2 | 0 | -6 | -4 | 3 | .
Cc1ccccc1NS(=O)(=O)c1nnc(NC(=O)C(C)C)s1 | -2 | -3 | 4 | 1 | 10 | .
CCC(C)c1ccc(O)c(NC(=O)c2cccnc2)c1 (stereo unspecified) | -7 | -9 | -1 | -4 | 2 | .
Nc1c(Cl)cc(N=Nc2ccccc2)cc1Cl | . | . | 11 | 12 | 31 | .
